This is an account of results in ChEMBL document CHEMBL1153526, “Design, synthesis, and pharmacological activities of dynorphin A analogues cyclized by ring-closing metathesis” (J Med Chem, 2009).

The experiment addresses Kappa-type opioid receptor (Rattus norvegicus) (UniProt P34975). Briefly: Agonist activity at rat cloned kappa opioid receptor expressed in CHO cells assessed as inhibition of forskolin-induced cAMP production by scintillation counting relative to Dyn A-(1-13)NH2. The conditions noted are these: concentration not given here. The class given is functional, cell-based. An outline of the steps:
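CHO cells stably expressing cloned rat κ receptor, washed in F12 and labelled 4 h with [3H]adenine. Then 40 min at 37 °C with 50 μM forskolin, peptidase inhibitors (bestatin, captopril, L-leucyl-L-leucine) and peptide at 0.1–10,000 nM in 10-fold steps. [3H]cAMP isolated on cation exchange resin and alumina, [14C]cAMP added for recovery, scintillation counted. Efficacy relative to Dyn A-(1-13)NH2. Mean ± SEM, ≥3 assays.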

Kappa-type opioid receptor (Rattus norvegicus), sequence (P34975 whole entry): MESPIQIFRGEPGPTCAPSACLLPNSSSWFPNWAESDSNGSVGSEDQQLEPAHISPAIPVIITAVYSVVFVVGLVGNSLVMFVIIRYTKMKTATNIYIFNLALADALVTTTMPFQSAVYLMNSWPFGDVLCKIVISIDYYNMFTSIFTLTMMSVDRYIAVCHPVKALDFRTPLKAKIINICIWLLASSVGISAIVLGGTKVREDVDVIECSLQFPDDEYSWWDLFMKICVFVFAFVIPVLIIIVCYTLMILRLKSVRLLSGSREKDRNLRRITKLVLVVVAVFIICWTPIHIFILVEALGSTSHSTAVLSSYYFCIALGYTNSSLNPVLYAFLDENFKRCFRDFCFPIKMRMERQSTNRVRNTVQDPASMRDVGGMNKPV

For orientation: inhibition means the drop in the measured response relative to a control, in per cent. In the case of `N=C(N)NCCC[C@@H]1NC(=O)[C@@H](NC(=O)[C@H](Cc2ccccc2)NC(=O)CNC(=O)CNC(=O)[C@@H](N)Cc2ccc(O)cc2)C/C=C\C[C@@H](C(=O)N[C@@H](CCCNC(=N)N)C(=O)N2CCC[C@H]2C(=O)N[C@@H](CCCCN)C(N)=O)NC(=O)[C@H](CCCNC(=N)N)NC1=O`, the inhibition turned out to be 110%.
The value for `CC[C@H](C)[C@H](NC(=O)[C@H](CCCN=C(N)N)NC(=O)[C@H](CCCN=C(N)N)NC(=O)[C@H](CC(C)C)NC(=O)[C@H](Cc1ccccc1)NC(=O)CNC(=O)CNC(=O)[C@@H](N)Cc1ccc(O)cc1)C(=O)N[C@@H](CCCN=C(N)N)C(=O)N1CCC[C@H]1C(=O)N[C@@H](CCCCN)C(N)=O` was 100%.
